This is a sample that favours compounds with a hit; in the whole collection about 3.1% have one here.
GalR3 antagonist: GalR3 antagonists in HEK293 cells, primary screen, cell-based, fluorescence readout | Galanin receptor type 3 (Homo sapiens), O60755 | HEK293 GalR3-CNG cAMP membrane potential fluorescence; galR3 body fused to GalR1 C-terminus | AID 651719, 2012 | hit rate 0.44% among 360,000 | inhibition, % at 3 µM;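 active means inhibition above the screen-wide average plus 3 SD, cut at about 13% in these data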;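 further: forskolin and galanin both at EC90 stimulate the cells; cAMP rise reported by CNG channel membrane potential dye signal; 0% = forskolin plus galanin with DMSO and 100% = forskolin alone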
GPR7 antagonist: GPR7 receptor antagonists, primary screen, cell-based, fluorescence, single concentration. hit rate 1.1% among 290,000. AID 1861, 2009. inhibition, % at 4.4 µM. GPR7-expressing cells, fluorescence antagonist assay; in the data active means inhibition above about 16%, passing the limit was not always enough;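 further: cells stimulated with the agonist NPW; 0% = agonist with vehicle and 100% = vehicle without agonist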
Target sequence (P48145 whole entry, looked up): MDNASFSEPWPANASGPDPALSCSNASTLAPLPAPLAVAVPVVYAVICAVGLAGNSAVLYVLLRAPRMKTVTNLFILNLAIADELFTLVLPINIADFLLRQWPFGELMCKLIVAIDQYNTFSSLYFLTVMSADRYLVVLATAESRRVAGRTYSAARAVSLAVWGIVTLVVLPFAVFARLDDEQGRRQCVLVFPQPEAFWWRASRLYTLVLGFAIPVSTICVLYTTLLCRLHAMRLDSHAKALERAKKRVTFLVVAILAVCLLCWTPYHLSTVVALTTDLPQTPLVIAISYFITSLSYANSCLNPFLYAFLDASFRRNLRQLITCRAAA
OX1R antag-1: OX1R (HCRTR1) antagonists, primary screen, fluorescence, CHO/OX1R cells, Fluo-8 calcium, orexin A; Orexin/Hypocretin receptor type 1 (Homo sapiens), O43613; Fluo-8 calcium fluorescence; inhibition, % at 5 µM; hit rate 0.43% among 330,000;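 active means inhibition above its plate's threshold, mean inhibition of all tested compounds on the plate plus 3 SD, cut at about 37% in these data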;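 further: 0% = orexin A challenge wells and 100% = SB-334867-A antagonist wells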
OX1R antag-2: antagonists of human orexin 1 receptor (OX1R) | Orexin/Hypocretin receptor type 1 (Homo sapiens), O43613 | OX1R-expressing cells, FRET antagonist read-out | inhibition, % at 6.6 µM | hit rate 1.8% among 330,000 | AID 485270, 2010; in the data active means inhibition mostly above about 38%, no sharp cut-off; inactive means mostly below about 40%;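 further: 0% = agonist challenge alone and 100% = reference antagonist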
CHO parental Ca: ATP-evoked calcium signal inhibitors, parental CHO, primary screen, counter-screen for OX1R antagonist project, cell-based, fluorescence, Fluo-8 calcium dye; parental CHO-K1, ATP-induced calcium, Fluo-8 fluorescence; hit rate 0.63% among 330,000; inhibition, % at 5.6 µM; AID 463079, 2010;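 active means inhibition above that plate's mean sample inhibition plus 3 SD, cut at about 26% in these data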;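 further: 0% = ATP-challenged DMSO wells and 100% = DMSO wells without ATP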
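Material: Parental CHO cells | Reagent: ATP | Compound dosing: Single nominal dose of 5.6 µM per compound | Detection: Intracellular calcium via Fluo-8 no-wash fluorescent dye | Read-out: % inhibition of ATP-induced calcium mobilization | Benchmarks: Low control ATP plus DMSO, high control DMSO only | Replicates: Singlicate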
* hit, by the source's call; · = no result shown; + = active, no number.

SMILES	GalR3 antagonist	GPR7 antagonist	OX1R antag-1	OX1R antag-2	CHO parental Ca
COC(=O)C1=C(C(=O)OC)SC2(S1)C(C(=O)OC)=C(C(=O)OC)Sc1c2ssc1=O	6.6	·	·	·	·
CC12CCC3C(CCCC4CC(=O)CCC43C)C1CCC2O (centres undefined)	-3.1	·	·	·	·
O=[N+]([O-])c1ccc(Cl)c([N+](=O)[O-])c1	·	·	11.7	47.7*	-0.3
O=C1NCN(c2ccccc2)C12CCN(C(c1ccnc3ccccc13)c1nnnn1-c1ccc3c(c1)OCCO3)CC2 (centres undefined)	-3.8	·	·	·	·
CN(C)c1ccc(/C=C/[N+](=O)[O-])cc1	4.5	19.3*	14.3	58.3*	5.8
Cc1ccc(C(=O)N[C@@H](C)CN2C3=NC[C@H](Cc4ccccc4)N3C[C@H]2Cc2ccc(O)cc2)cc1Br	·	·	46.6*	15.8	41.8*
CN1/C(=C\C=Nc2ccccc2)C(C)(C)c2ccccc21	-3.4	-10.5	18.5	17.4	26.7
C=CCNC(=S)Nc1ccc(OC(=O)Nc2ccc(Cl)c(Cl)c2)cc1	-9.6	39.4*	·	·	·
Cc1cc([N+](=O)[O-])c(Cl)cc1NC(=O)C(C)C	-1.5	-5.2	-17.8	5.3	-13.7
Cc1nn(CC(=O)N2CCC3(CC2)OCCO3)c(=O)c2cc3ccccc3n12	1.5	-2.5	0.2	13.5	-7.4
O=C(C1CCCN(S(=O)(=O)c2cccc3nsnc23)C1)N1CCC2(CC1)OCCO2 (centres undefined)	-2.8	1.0	-13.7	41.0*	-12.3
C[C@]12CC[C@H](O)C[C@H]1CC[C@@H]1[C@@H]2CC[C@]2(C)[C@@H](C3=CC(=O)OC3)CC[C@]12O	26.4*	·	-7.8	18.4	-9.2
CN1CCN(c2ccc([N+](=O)[O-])c(N/N=C3\CN4CCC3CC4)c2)CC1	-6.4	-0.3	5.3	56.0*	8.5
CN1C2CCC1C(C(=O)Oc1ccccc1)C(c1ccc(Cl)cc1)C2 (centres undefined)	-7.4	·	·	·	·
CC[C@]12CCN(CC3(O)CC3)C(Cc3ccc(O)cc31)C2(C)C	-2.0	·	·	·	·
C[C@H]1CC[C@@H]2[C@@H](C)[C@H]3[C@H](C[C@H]4[C@@H]5CC=C6C[C@@H](O[C@@H]7O[C@H](CO)[C@H](O)[C@H](O[C@@H]8O[C@H](CO)[C@@H](O)[C@H](O)[C@H]8O)[C@H]7O[C@@H]7O[C@@H](C)[C@H](O)[C@@H](O)[C@H]7O)CC[C@]6(C)[C@H]5CC[C@]34C)N2C1	-6.2	-4.0	5.4	5.4	-9.9
CN1C(=O)CCC2(C)C1=CCC1C2CCC2(C)C1CCC2(C)O (centres undefined)	-2.5	·	·	·	·
O=c1c2ccccc2[se]n1-c1ccccc1	-3.1	-9.9	23.4	9.0	47.2*
O=C(O)C1(c2ccc(Cl)cc2)CCC1	-4.1	-12.8	-4.0	7.7	7.2
O=C1Nc2cc(C(=O)N3CCC4(CC3)OCCO4)ccc2NC1CSCc1cccc(F)c1 (centres undefined)	·	-7.3	-9.4	16.4	-15.7
O=c1[nH]c(O)c(N=Nc2ccc(SC(F)F)cc2)c(=O)[nH]1	7.9	-14.0	4.3	42.0*	-1.0
Cc1c(CCC(=O)N2C[C@H]3C[C@@H](C2)c2cccc(=O)n2C3)c(=O)oc2c(C)c(O)ccc12	1.1	·	·	·	·
CCOc1ccc(-n2c(O)c(N=Nc3ccc([N+](=O)[O-])cc3)c(=O)[nH]c2=O)cc1	-8.2	-2.6	-34.0	76.3*	-11.8
CC12CCC(O)CC1CCC1C2CCC2(C)C(C3=CC(=O)OC3)CCC12O (centres undefined)	30.0*	·	·	·	·
Cc1ccccc1-[n+]1c(-c2ccccc2)cc(-c2ccccc2)cc1-c1ccccc1	-8.8	·	15.0	45.0	54.2*
SMILES	GalR3 antagonist	GPR7 antagonist	OX1R antag-1	OX1R antag-2	CHO parental Ca
O=C(NC(=O)c1c(F)cccc1F)Nc1cc(Cl)c(F)c(Cl)c1F	-9.1	+	-10.6	8.6	-6.6
CNCC(O)c1cccc(OC(=O)c2ccccc2C)c1 (centres undefined)	2.2	23.5*	-26.8	-9.7	-27.0
CCCCn1c(=O)c(C(=O)Nc2ccccc2S(N)(=O)=O)c(O)c2ccccc21	-6.0	-7.4	-11.5	35.3*	-21.0
Cc1c(N=Nc2c(O)n(-c3ccc(Br)cc3)c(=O)[nH]c2=O)c(=O)n(-c2ccccc2)n1C	3.0	-20.8	-16.0	65.8*	-2.2
CCOC(=O)c1cccc(C2=C(CNC(=O)c3nccs3)[C@H]3CC[C@@H](C2)N3Cc2ccccc2)c1	-5.1	·	·	·	·
CCCC[C@@H](C)C[C@@H](C)C(=O)N(C)[C@@H](CC(C)C)C(=O)N[C@H](C(=O)N(C)[C@H](C(=O)N1C[C@@H](O)C[C@H]1C(=O)N1C(=O)C=C[C@@H]1C)C(C)C)C(C)OC(C)=O (some centres undefined)	·	·	-22.2	52.5*	-23.9

From PubChem
